Results reported in ChEMBL document CHEMBL2390890, “Optimization of a novel potent and selective bacterial DNA helicase inhibitor scaffold from a high throughput screening hit” (Bioorg Med Chem Lett, 2013).
Active and inactive are the calls of the source. No cut-off for these calls is given here.

Legend:
[1] = Inhibition of Bacillus anthracis replicative DNA helicase using Hel-5'FAM:Hel-3'BHQ as substrate assessed as DNA duplex strand unwinding by FRET assay
HeLa = assay: Cytotoxicity against human HeLa cells by MTT assay in presence of serum free media; assay type: cell-based
[2] = Inhibition of Staphylococcus aureus replicative DNA helicase using Hel-5'FAM:Hel-3'BHQ as substrate assessed as DNA duplex strand unwinding by FRET assay
Staphylococcus aureus [3] = assay: Inhibition of Staphylococcus aureus single-strand DNA-stimulated replicative DNA helicase ATPase activity assessed as release of inorganic phosphate at 50 uM after 30 mins by malachite green assay
Staphylococcus aureus [4] = assay: (§1) Competitive inhibition of Staphylococcus aureus replicative DNA helicase using DNA as substrate by Dixon plot analysis
Outline: (§2)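 FRET-based strand-unwinding assay with S. aureus replicative DNA helicase. An inhibitor dilution series was run at several oligonucleotide (DNA substrate) concentrations, the lowest being 3 nM. IC50 at each level came from 4-parameter curve fitting. Ki and the inhibition mode were derived from a Dixon plot of the DNA-variation data.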

Staphylococcus aureus [5] = assay: (§3) Non-competitive inhibition of Staphylococcus aureus replicative DNA helicase using ATP as substrate
Outline: (§4)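 S. aureus replicative DNA helicase was tested in a FRET-based unwinding assay. An inhibitor dilution series was run across several ATP concentrations. IC50 at each ATP level came from 4-parameter curve fitting, and the mode of inhibition was assigned from how IC50 shifted with ATP concentration.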

[6] = Selectivity index, ratio of CC50 for human HeLa cells to IC50 for Staphylococcus aureus replicative DNA helicase; assay type: functional
[7] = as §1; outline: as §2
[8] = as §3; outline: as §4
Bacillus anthracis = assay: Antibacterial activity against Bacillus anthracis Sterne assessed as inhibition of incorporation of radiolabeled precursors into DNA; assay type: functional, organism-based

## COc1cc2ccccc2cc1C(=O)Nc1nc2ccc3nc(SC)sc3c2s1
[1]
  IC50: > 50 µM

## CSc1nc2ccc3nc(NC(=O)c4ccc5c(c4)OCCO5)sc3c2s1
[1]
  IC50: 3 µM

## CSc1nc2ccc3nc(NC(=O)c4cccc(N5C(=O)CCC5=O)c4)sc3c2s1
HeLa
  CC50: > 100 µM
[2]
  IC50: 12 µM
[1]
  IC50: 5 µM

## CSc1nc2ccc3nc(NC(=O)c4cccc(Cl)c4)sc3c2s1
[1]
  IC50: 5.3 µM

## COc1ccc(C(=O)Nc2nc3ccc4nc(SC)sc4c3s2)c(OC)c1
[1]
  IC50: > 100 µM

## COc1cccc(C(=O)Nc2nc3ccc4nc(NCCN5CCOCC5)sc4c3s2)c1
HeLa
  CC50: 9.6 µM
[2]
  IC50: 2.2 µM
[1]
  IC50: 0.5 µM

## CCN(CC)c1ccc(C(=O)Nc2nc3ccc4nc(SC)sc4c3s2)cc1
[1]
  IC50: > 100 µM

## CSc1nc2ccc3nc(NC(=O)c4cccc(F)c4)sc3c2s1
[1]
  IC50: 3.3 µM

## COc1cccc(C(=O)Nc2nc3ccc4nc(SC)sc4c3s2)c1
HeLa
  CC50: 12.4 µM
[2]
  IC50: 6.6 µM
[1]
  IC50: 12.5 µM

## CNc1nc2ccc3nc(NC(=O)c4cc(OC)c(OC)c(OC)c4)sc3c2s1
Staphylococcus aureus [3]
  inhibition: inactive
Staphylococcus aureus [4]
  inhibition: Active
Staphylococcus aureus [5]
  inhibition: Active
[6]
  Ratio CC50/IC50: >500
HeLa
  CC50: > 100 µM
[2]
  IC50: 0.2 µM
[1]
  IC50: 0.2 µM

## COc1cccc(OC)c1C(=O)Nc1nc2ccc3nc(SC)sc3c2s1
[1]
  IC50: > 100 µM

## CNc1nc2ccc3nc(NC(=O)c4cccc(OC)c4)sc3c2s1
Staphylococcus aureus [3]
  inhibition: inactive
[7]
  Ki: 2 µM
[8]
  IC50: 2 µM
HeLa
  CC50: > 100 µM
[2]
  IC50: 2.2 µM
[1]
  IC50: 0.5 µM

## COc1cccc(C(=O)Nc2nc3ccc4nc(NC5CCCCC5)sc4c3s2)c1
[2]
  IC50: > 100 µM
[1]
  IC50: 90 µM

## COc1cccc(C(=O)Nc2nc3ccc4nc(NC(C)C)sc4c3s2)c1
[2]
  IC50: 80 µM
[1]
  IC50: 65 µM

## CSc1nc2ccc3nc(NC(=O)c4ccccc4Oc4ccccc4)sc3c2s1
[1]
  IC50: > 100 µM

## COc1cc(C(=O)Nc2nc3ccc4nc(NCCO)sc4c3s2)cc(OC)c1OC
Bacillus anthracis
  IC50: 17 µM
Staphylococcus aureus [4]
  inhibition: Active
Staphylococcus aureus [5]
  inhibition: Active
HeLa
  CC50: > 100 µM
[2]
  IC50: 0.3 µM
[1]
  IC50: 0.2 µM

## COc1cc(/C=N/c2nc3ccc4nc(SC)sc4c3s2)cc(OC)c1OC
[2]
  IC50: > 100 µM

## COC(=O)c1ccc(C(=O)Nc2nc3ccc4nc(SC)sc4c3s2)cc1
[1]
  IC50: 3.7 µM

## COc1cc(OC)cc(C(=O)Nc2nc3ccc4nc(SC)sc4c3s2)c1
[1]
  IC50: 1.7 µM

## CSc1nc2ccc3nc(NC(=O)c4cccc([N+](=O)[O-])c4)sc3c2s1
[1]
  IC50: 2.8 µM

## CSc1nc2ccc3nc(NC(=O)c4ccc(N5C(=O)CCC5=O)cc4)sc3c2s1
[1]
  IC50: 1.3 µM

## CCOc1ccc(C(=O)Nc2nc3ccc4nc(SC)sc4c3s2)cc1
[1]
  IC50: 6.9 µM

## CSc1nc2ccc3nc(NC(=O)c4ccc(OC(C)C)cc4)sc3c2s1
[1]
  IC50: > 100 µM

## COc1ccc(C(=O)Nc2nc3ccc4nc(SC)sc4c3s2)cc1
[1]
  IC50: 2.2 µM

## COc1cccc(C(=O)Nc2nc3ccc4nc(NCC(C)C)sc4c3s2)c1
HeLa
  CC50: 44 µM
[2]
  IC50: 9 µM
[1]
  IC50: 13 µM

## COc1cccc(C(=O)Nc2nc3ccc4nc(NCCN(C)C)sc4c3s2)c1
[2]
  IC50: 1 µM
[1]
  IC50: 1 µM

## CSc1nc2ccc3nc(NC(=O)c4ccccc4Cl)sc3c2s1
[1]
  IC50: > 100 µM

## CSc1nc2ccc3nc(NC(=O)c4ccc(Cl)cc4)sc3c2s1
[1]
  IC50: 5 µM

## CSc1nc2ccc3nc(NC(=O)c4cc(C)no4)sc3c2s1
[1]
  IC50: > 50 µM

## CSc1nc2ccc3nc(NC(=O)COc4ccc(Cl)cc4Cl)sc3c2s1
[1]
  IC50: > 100 µM

## CSc1nc2ccc3nc(NC(=O)c4cnccn4)sc3c2s1
[1]
  IC50: 28 µM

## CSc1nc2ccc3nc(NC(=O)c4c(F)cccc4F)sc3c2s1
[1]
  IC50: 64.5 µM

## COc1ccc(C(=O)Nc2nc3ccc4nc(SC)sc4c3s2)cc1OC
[1]
  IC50: 2.1 µM

## COc1cc(C(=O)Nc2nc3ccc4nc(N5CCN(C)CC5)sc4c3s2)cc(OC)c1OC
Bacillus anthracis
  IC50: 10 µM
HeLa
  CC50: 2.8 µM
[2]
  IC50: 0.2 µM
[1]
  IC50: 0.2 µM

## COc1cc(C(=O)Nc2nc3ccc4nc(SC)sc4c3s2)cc(OC)c1OC
HeLa
  CC50: > 100 µM
[2]
  IC50: 0.4 µM
[1]
  IC50: 0.7 µM

## CSc1nc2ccc3nc(NC(=O)Cc4ccccc4)sc3c2s1
[1]
  IC50: 47 µM

## CSc1nc2ccc3nc(NC(=O)CCc4ccccc4)sc3c2s1
[1]
  IC50: > 100 µM

## CCN(CC)S(=O)(=O)c1ccc(C(=O)Nc2nc3ccc4nc(SC)sc4c3s2)cc1
[1]
  IC50: > 100 µM

## CSc1nc2ccc3nc(NC(=O)c4ccccc4C)sc3c2s1
[1]
  IC50: 6.6 µM

## CSc1nc2ccc3nc(NC(=O)c4cccc(N(C)C)c4)sc3c2s1
[1]
  IC50: 36 µM

## COc1cccc(C(=O)Nc2nc3ccc4nc(NCc5ccccc5)sc4c3s2)c1
[2]
  IC50: > 100 µM
[1]
  IC50: 75 µM

## CSc1nc2ccc3nc(NC(=O)c4ccccc4Br)sc3c2s1
[1]
  IC50: > 100 µM

## CSc1nc2ccc3nc(NC(=O)c4ccc(N(C)C)cc4)sc3c2s1
[1]
  IC50: 2.4 µM

## CSc1nc2ccc3nc(NC(=O)c4ccc(Oc5ccccc5)cc4)sc3c2s1
[1]
  IC50: > 100 µM

## CSc1nc2ccc3nc(NC(=O)c4ccc(C#N)cc4)sc3c2s1
[1]
  IC50: 11 µM

## CSc1nc2ccc3nc(NC(=O)c4cccc(Br)c4)sc3c2s1
[1]
  IC50: 2.3 µM

## CSc1nc2ccc3nc(NC(=O)c4ccc(C)cc4)sc3c2s1
[1]
  IC50: 7.6 µM

## COc1cccc(C(=O)Nc2nc3ccc4nc(NCCO)sc4c3s2)c1
HeLa
  CC50: > 100 µM
[2]
  IC50: 4.2 µM
[1]
  IC50: 2.2 µM

## CSc1nc2ccc3nc(NC(=O)c4ccccc4F)sc3c2s1
[1]
  IC50: 50 µM

## COc1c(C(=O)Nc2nc3ccc4nc(SC)sc4c3s2)cnn1C
[1]
  IC50: > 100 µM

## COc1cc(C(=O)Nc2nc3ccc4nc(NCCN5CCOCC5)sc4c3s2)cc(OC)c1OC
HeLa
  CC50: 5.7 µM
[2]
  IC50: 0.2 µM
[1]
  IC50: 0.2 µM

## CSc1nc2ccc3nc(NC(=O)CN4C(=O)CCC4=O)sc3c2s1
[1]
  IC50: > 100 µM

## CSc1nc2ccc3nc(NC(=O)c4ccco4)sc3c2s1
[1]
  IC50: 102 µM

## CSc1nc2ccc3nc(NC(=O)c4ccc(C(C)(C)C)cc4)sc3c2s1
[1]
  IC50: > 100 µM

## COc1cc(CNc2nc3ccc4nc(SC)sc4c3s2)cc(OC)c1OC
[2]
  IC50: > 100 µM

## CCCNc1nc2ccc3nc(NC(=O)c4cccc(OC)c4)sc3c2s1
HeLa
  CC50: < 0.08 µM
[2]
  IC50: 1.3 µM
[1]
  IC50: 1.1 µM

## CSc1nc2ccc3nc(NC(=O)c4ccc(C)c(C)c4)sc3c2s1
[1]
  IC50: 3.2 µM

## CSc1nc2ccc3nc(NC(=O)c4c(C)cnn4C)sc3c2s1
[1]
  IC50: > 50 µM

## COc1cc(C(=O)Nc2nc3ccc4nc(NCCN(C)C)sc4c3s2)cc(OC)c1OC
HeLa
  CC50: < 0.78 µM
[2]
  IC50: 0.2 µM
[1]
  IC50: 0.2 µM

## COc1cccc(C(=O)Nc2nc3ccc4nc(N5CCOCC5)sc4c3s2)c1
HeLa
  CC50: > 100 µM
[2]
  IC50: 3 µM
[1]
  IC50: 2.3 µM

## CSc1nc2ccc3nc(NC(=O)C4CC4)sc3c2s1
[1]
  IC50: > 100 µM

## CSc1nc2ccc3nc(NC(=O)c4cccs4)sc3c2s1
[1]
  IC50: 90 µM
